# This excerpt belongs to a sample that is enriched for hits.
# ALR inh – inhibitors of human ALR sulfhydryl oxidase, primary screen, biochemical, H2O2 detection, HRP-luminol luminescence, single point. inhibition, % (test concentration not listed). 290,000 compounds, 3.8% hits. purified ALR, DTT oxidation. FAD-linked sulfhydryl oxidase ALR (Homo sapiens), P55789. AID 485317, 2010;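 active = mean replicate inhibition above about 79%, with every replicate also reaching it, limit read from the data; inconclusive = only one of the two criteria met; inactive = mean below limit and not every replicate reaching it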
# Target sequence (P55789 whole entry, looked up): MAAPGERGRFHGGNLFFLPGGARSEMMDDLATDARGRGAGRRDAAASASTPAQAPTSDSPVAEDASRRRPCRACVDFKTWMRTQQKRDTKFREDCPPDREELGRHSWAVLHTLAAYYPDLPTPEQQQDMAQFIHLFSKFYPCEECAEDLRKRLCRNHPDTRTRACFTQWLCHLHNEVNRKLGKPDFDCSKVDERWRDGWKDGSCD
# T cell HTS – modulators of CD8 T cell-vesicle binding, primary screen, mouse 2C CD8+ T cells, flow cytometry. response (vesicle binding), % at 7 µM. 330,000 compounds, 0.068% hits. 2C CD8+ T cell-vesicle binding; hits give low values;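 active = response, share of CD8 T cells binding vesicles, and their 90th percentile fluorescence all below set limits, cut at about 80% in these data, passing the limit was not always enough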;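 also: values below 100% mean blocked vesicle binding to the CD8+ T cells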
#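 Material: 2C TCR transgenic mouse naive CD8+ T cells, MACS-purified. Also added: QL9-charged Drosophila Ld/ICAM-1/B7-1 vesicles. Timing: binding 1.5 h at 37 °C. Measured by: high-throughput flow cytometry with anti-B7-1 and anti-CD8 staining. Read-out: percent CD8+ FL2 mean versus row control. Controls: Unloaded micro-vesicles (low), QL9 vesicles with 0.7% DMSO (high).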
# N-glyco inh – increase of ERlucT glycosylation luciferase signal, primary screen, N-linked glycosylation inhibitor project, D54 ERlucT cells, luminescence, set 2; D54 ERlucT glycosylation luciferase reporter, 24 h; percent of 100 nM tunicamycin response; reporter increase, % at 12.5 µM; 360,000 compounds, 0.23% hits; AID 588692, 2011;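 active = mean luciferase reporter signal, scaled so untreated is 0 and the glycosylation-blocking control 100, at or above a set limit in every replicate; inconclusive = mean reaches the limit but not every replicate does; inactive = mean below the limit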;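 also: luciferase carries N-glycosylation sites so blocking glycosylation raises the light; 0% = median of neutral control wells and 100% = median of 100 nM tunicamycin wells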
# * = called active by the depositor; i = inactive; ? = inconclusive; nt = no result shown.
SMILES,ALR inh,T cell HTS,N-glyco inh
Cc1ccc(Cl)cc1NC(=O)NCc1ccccn1,-4,312,1
CN(CC(=O)Nc1ccc(F)cc1)C(=O)COC(=O)CNC(=O)c1sc2ccccc2c1Cl,-1,251,0
O=C(Cn1cnc2sc3c(c2c1=O)CCCC3)NCC(=O)Nc1c(F)cccc1F,1,416,2
COc1ccc(-c2nc(CSCC(=O)NC3CCCc4ccccc43)c(C)o2)cc1 (stereo not given),?,325,-2
Cc1ccc(-n2c([C@@H]3C[C@H]3c3ccccc3)n[nH]c2=S)cc1,85*,0,5
O=C(CSc1nc2ccc([N+](=O)[O-])cc2s1)c1ccc2ccccc2c1,nt,nt,2
c1ccc2c(c1)N1CCN=C1N2CCN1CCCCC1,19,339,1
CCOC(=O)c1ccc(NC(=O)CSc2nc(C)cc(=O)[nH]2)cc1,99*,228,-1
Cc1ccc(NC(=O)CNC(=O)Cn2cnc3sc(C)c(C)c3c2=O)cc1F,-3,831,0
O=C1N/C(=C/c2ccc(N3CCCC3)cc2)C(=O)N1c1ccccc1,1,164,-1
O=C(Nc1ccc(N2CCCCC2)cc1)c1ccc([N+](=O)[O-])o1,-2,258,-8
CCOC(=O)c1c(NC(=S)Nc2ccccc2)sc2c1CCCCC2,5,305,4
COc1ccc(-c2nc(CS(=O)CC(=O)N3CCCC3)c(C)o2)cc1 (stereo not given),99*,628,1
NC(=O)CC(NC(=O)Cc1cccc2ccccc12)c1ccc(NC2CC3CCC2C3)c([N+](=O)[O-])c1 (stereo not given),-1,381,-3
O=C(/C=C/c1ccc(Cl)cc1)Nc1cc(S(=O)(=O)N2CCOCC2)ccc1N1CCOCC1,-1,i,1
COc1cccc(-c2cc(NC(C)=O)c3ncc(-c4ccc(OC)c(OC)c4)n3c2)c1,nt,nt,1
FC(F)(F)c1cccc(N2CCC(N=CN3CCCCCC3)=N2)c1,51,134,0
NC(=O)CSc1ncc(-c2ccccc2)[nH]1,18,608,-1
CC(NC(=O)c1ccncc1)c1ccc(Cl)cc1Cl (stereo not given),-8,929,-3
COc1ccc(N2CCN(C3CC(=O)N(Cc4ccccc4)C3=O)CC2)cc1 (stereo not given),92*,240,2
COc1ccc(C(=O)C2CCCN(C(=O)c3ccc(F)cc3)C2)cc1OC (stereo not given),-1,304,-2
CC(=O)c1ccccc1NC(=O)COC(=O)/C=C/c1cccs1,-8,239,1
O=C(N/N=C/c1cc(Br)c(O)c(Br)c1)c1cccnc1,39,99,1
CS(=O)(=O)c1ccc(Sc2nc3ccccc3[nH]2)c([N+](=O)[O-])c1,-43,348,0
CCCCN1CC(O)=C(c2nc(-c3ccc(Br)cc3)cs2)C1=N,-3,117,-5
SMILES,ALR inh,T cell HTS,N-glyco inh
O=C(c1ccco1)N1CCN=C1SCc1cccnc1,99*,401,-1
Cc1cccc(C(C)C)c1NS(=O)(=O)c1cn(C)nc1C,-15,374,-2
CC1(C)CC(=O)C(C(=S)Nc2ccccc2)=C(NC2CC(C)(C)NC(C)(C)C2)C1,9,449,-2
S=C(NCCN1CCOCC1)Nc1ccc(Cl)c(Cl)c1,22,844,-2
Cc1ccc(CSCc2ccc(C(=O)NCCCN3CCOCC3)o2)cc1,54,154,2
COc1ccccc1NS(=O)(=O)c1cccc(C(=O)OCC(=O)NC2CC2)c1,2,430,0
N#Cc1c(-c2ccccc2)nc(SCC(=O)Nc2nnc(C(F)(F)F)s2)[nH]c1=O,15,147,0
Cc1ccc(NC(=O)CSc2nsc(SCC(=O)Nc3ccc(C)cc3C)c2C#N)c(C)c1,-18,201,30*
Oc1c(Cl)cc(Cl)cc1CNc1nc2ccccc2[nH]1,99*,165,0
Cc1ccc(CSCc2ccc(C(=O)NC3CC3)o2)cc1,-10,240,-4
CC(C)(C)NC(=O)N1c2ccccc2Sc2ccccc21,82*,196,-9
COc1ccc(N2CCN(C(=O)c3cc4c(-c5ccc(Cl)cc5)nn(C)c4s3)CC2)cc1,37,748,0
Cc1cccc(C(=O)N2CCCC(N3CCN(c4ccccc4)CC3)C2)n1 (stereo not given),98*,186,3
CCc1ccc(-c2cc(C)no2)cc1S(=O)(=O)N1CCCN(Cc2ccc(F)cc2)C1,-3,386,-1
O=C(Nc1ccccc1)Nc1cccc2ccccc12,-3,591,1
CCc1ccc2c(CN3CCc4ccccc43)cc(=O)oc2c1,-2,235,0
Cc1ccc(-c2nc3ncccn3c2NC2CCCC2)o1,99*,248,1
Cc1cccc2nc(-c3cccnc3)c(Nc3ccccc3)n12,97*,239,-3
COc1ccccc1OCC(=O)Sc1ccc(C)cc1,98*,325,0
Cc1ccccc1C(=O)Oc1cccc2c(O)cccc12,37,268,4
COc1ccc(C(=O)CC(=O)C(=O)Nc2ccccc2)cc1,11,82,1
C=CCn1c(N)c(C(=O)N2CCN(C)CC2)sc1=S,99*,290,-1
COc1ccc(-n2ncc3c2CC(C)(C)CC3NC(=O)c2oc(C)cc2C)cc1 (stereo not given),0,187,0
Cc1cc2c(ncn2Cc2ccccc2)c(NS(C)(=O)=O)c1C,nt,377,nt
Fc1ccc(NCc2nnc3n2CCCCC3)cc1,19,310,1
SMILES,ALR inh,T cell HTS,N-glyco inh
Cc1cccc(C(=O)Nc2nnc(-c3cccnc3)o2)c1,6,451,-1
CCOC(=O)c1ccc(N2C(=O)CC(NNC(=O)c3ccc(Br)s3)C2=O)cc1 (stereo not given),2,181,1
CCN1CCCc2cc(CN(CCN3CCOCC3)C(=S)Nc3cccc(OC)c3)ccc21,87*,256,-9
c1ccc(C(NCCNC(c2ccccc2)c2ccccc2)c2ccccc2)cc1,3,209,-8
Cc1cc(C)c(S(=O)(=O)Nc2ccccc2)c(C)c1,nt,nt,-1
CCOc1cc(/C=N/Nc2nc(Nc3ccccc3)nc(N3CCCCC3)n2)ccc1OCC(=O)O,97*,194,0
CCCCc1ccc(Nc2nc(CCC)cc(=O)[nH]2)cc1,-5,400,-2
COc1cc(NC(=O)C(c2ccccc2)c2ccccc2)c(C(=O)O)cc1OC,92*,180,0
CC(C)c1ccccc1NC(=S)N1CCN(S(=O)(=O)c2cccs2)CC1,-1,328,-3
CCOc1ccc(CCNC(=O)c2cccc(-n3cnnn3)c2)cc1OCC,-8,167,0
S=C(Nc1ccccn1)c1ccccn1,-15,12*,10
